According to ChEMBL document CHEMBL4699489, “Optimized Opioid-Neurotensin Multitarget Peptides: From Design to Structure-Activity Relationship Studies” (J Med Chem, 2020):
Numbered stars: 1 amine (or outer) side, 2 acyl side, 3 side chain; on linkers, the order of the positions; unused ones are H or OH. Square brackets hold non-standard residues; d marks the D form. Peptide text beside a SMILES is read from it. X1 = O=C1[C@@H](N[*:1])Cc2ccccc2CN1CCC(=O)[*:2]; X2 = O=C([C@@H]1Cc2cc(O)ccc2CN1[*:1])[*:2]; Dmt = Cc1cc(O)cc(C)c1C[C@H](N)C(=O)O; mTyr = N[C@@H](Cc1cccc(O)c1)C(=O)O; Tle = CC(C)(C)[C@H](N)C(=O)O; β3hK = NCCCC[C@H](N)CC(=O)O

Columns and labels:
Mu-type opioid receptor [1] = target: T1, Mu-type opioid receptor (Homo sapiens, UniProt P35372); assay: Displacement of [3H]-DAMGO from recombinant human mu opioid receptor expressed in CHO cell membrane incubated for 60 mins by liquid scintillation counting method; type: cell membranes
T1 sequence (P35372 whole entry): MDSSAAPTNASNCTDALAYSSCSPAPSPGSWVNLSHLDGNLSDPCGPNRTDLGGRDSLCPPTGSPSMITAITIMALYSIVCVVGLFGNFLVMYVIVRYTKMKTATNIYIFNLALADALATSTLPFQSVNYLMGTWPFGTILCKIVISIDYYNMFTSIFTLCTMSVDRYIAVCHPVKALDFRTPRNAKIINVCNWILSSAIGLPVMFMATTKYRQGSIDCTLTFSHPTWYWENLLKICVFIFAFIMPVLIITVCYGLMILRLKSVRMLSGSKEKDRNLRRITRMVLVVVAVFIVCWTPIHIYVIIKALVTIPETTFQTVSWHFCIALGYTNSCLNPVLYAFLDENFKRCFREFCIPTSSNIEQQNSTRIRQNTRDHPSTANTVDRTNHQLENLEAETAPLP
Summary of the method: (§1)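 Membranes from CHO-hMOR, -hDOR or -hKOR cells, homogenized and washed in 50 mM Tris-HCl pH 7.4. Membranes (15–20 μg) incubated with [3H]DAMGO (MOR), [3H]diprenorphine (DOR) or [3H]U69,593 (KOR) plus graded peptide, 60 min at 25 °C. Nonspecific binding with 1–10 μM of the unlabelled ligand. GF/C filtration, scintillation counting. Ki by Cheng–Prusoff. Duplicate, three independent experiments.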

[2] = target: T2, Delta-type opioid receptor (Homo sapiens, UniProt P41143); assay: Displacement of [3H]-Diprenorphine from recombinant human delta opioid receptor expressed in CHO cell membrane incubated for 60 mins by liquid scintillation counting method; type: cell membranes; summary of the method: as §1
T2 sequence (P41143 whole entry): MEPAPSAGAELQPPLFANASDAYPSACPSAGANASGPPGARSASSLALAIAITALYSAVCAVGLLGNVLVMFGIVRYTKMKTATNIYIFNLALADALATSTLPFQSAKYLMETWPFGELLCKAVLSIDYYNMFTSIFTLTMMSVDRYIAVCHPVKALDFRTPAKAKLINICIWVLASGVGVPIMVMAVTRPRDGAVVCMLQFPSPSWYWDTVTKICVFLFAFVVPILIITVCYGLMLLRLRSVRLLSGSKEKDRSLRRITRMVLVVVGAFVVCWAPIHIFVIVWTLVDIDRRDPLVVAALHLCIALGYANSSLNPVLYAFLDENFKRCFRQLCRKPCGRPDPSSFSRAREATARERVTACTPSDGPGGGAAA

[3] = target: T3, Kappa-type opioid receptor (Homo sapiens, UniProt P41145); assay: Displacement of [3H]-U69593 from recombinant human kappa opioid receptor expressed in CHO cell membrane incubated for 60 mins by liquid scintillation counting method; type: cell membranes; summary of the method: as §1
T3 sequence (P41145 whole entry): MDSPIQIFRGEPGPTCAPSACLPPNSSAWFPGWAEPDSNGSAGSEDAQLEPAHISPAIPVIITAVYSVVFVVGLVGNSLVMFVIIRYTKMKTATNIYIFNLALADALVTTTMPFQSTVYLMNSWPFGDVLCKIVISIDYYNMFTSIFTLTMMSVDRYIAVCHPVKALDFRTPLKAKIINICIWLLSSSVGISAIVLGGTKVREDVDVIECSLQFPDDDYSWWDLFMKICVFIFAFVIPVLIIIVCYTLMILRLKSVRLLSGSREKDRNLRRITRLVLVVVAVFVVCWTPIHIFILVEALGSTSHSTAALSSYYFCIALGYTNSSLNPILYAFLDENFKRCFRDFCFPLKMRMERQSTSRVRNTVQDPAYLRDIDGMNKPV

[4] = target: T4, Neurotensin receptor type 1 (Homo sapiens, UniProt P30989); assay: Displacement of [125I]-neurotensin from human recombinant NTS1 stably expressed in CHO-K1 cell membranes incubated for 60 mins by gamma counter method
T4 sequence (P30989 whole entry): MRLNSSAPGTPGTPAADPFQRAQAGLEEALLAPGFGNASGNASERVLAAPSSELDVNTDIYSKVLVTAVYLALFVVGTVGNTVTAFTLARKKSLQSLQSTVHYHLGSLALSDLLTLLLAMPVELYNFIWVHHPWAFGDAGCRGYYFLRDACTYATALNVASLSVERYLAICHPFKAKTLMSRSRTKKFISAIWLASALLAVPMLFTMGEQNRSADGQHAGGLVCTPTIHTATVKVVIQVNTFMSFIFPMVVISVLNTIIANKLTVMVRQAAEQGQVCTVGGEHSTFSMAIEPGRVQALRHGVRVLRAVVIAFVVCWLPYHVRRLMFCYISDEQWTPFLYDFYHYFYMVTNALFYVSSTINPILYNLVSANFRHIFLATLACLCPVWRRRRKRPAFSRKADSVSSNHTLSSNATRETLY

[5] = target: Neurotensin receptor type 2 (Homo sapiens, UniProt O95665); assay: Displacement of [125I]-neurotensin from human recombinant NTS2 stably expressed in human 1321N1 cell membranes incubated for 60 mins by gamma counter method
Neurotensin receptor type 2, sequence (O95665 whole entry): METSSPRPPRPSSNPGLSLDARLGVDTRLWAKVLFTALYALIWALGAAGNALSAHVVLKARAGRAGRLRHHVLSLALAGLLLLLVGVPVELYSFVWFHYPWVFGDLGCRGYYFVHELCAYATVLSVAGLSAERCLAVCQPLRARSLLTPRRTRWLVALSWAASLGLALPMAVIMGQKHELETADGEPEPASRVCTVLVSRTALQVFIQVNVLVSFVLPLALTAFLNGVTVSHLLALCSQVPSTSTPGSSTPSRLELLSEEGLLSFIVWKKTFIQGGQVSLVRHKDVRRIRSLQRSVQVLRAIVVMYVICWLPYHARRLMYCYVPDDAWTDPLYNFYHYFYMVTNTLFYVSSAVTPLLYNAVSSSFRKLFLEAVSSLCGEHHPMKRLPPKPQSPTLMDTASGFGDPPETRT

Mu-type opioid receptor [6] = target: T1, Mu-type opioid receptor; assay: Potency index, ratio of PK20 Ki to test compound Ki for displacement of [3H]-DAMGO from recombinant human mu opioid receptor expressed in CHO cell membranes
Mu-type opioid receptor [7] = target: T1, Mu-type opioid receptor; assay: Agonist activity at human MOR stably expressed in CHO cell membranes assessed as stimulation of [35S]-GTPgammaS binding incubated for 1 hr by liquid scintillation counting assay; type: functional
Summary of the method: (§2)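 Membranes from CHO cells stably expressing hMOR, hDOR or hKOR, prepared in 20 mM HEPES, 10 mM MgCl2, 100 mM NaCl, pH 7.4. Membranes (5–10 μg) incubated with 0.05 nM [35S]GTPγS, 10 μM GDP and graded peptide concentrations, 60 min at 25 °C. Nonspecific binding with 10 μM GTPγS, basal without ligand. GF/B filtration, scintillation counting. EC50 and Emax by nonlinear regression; Emax relative to DAMGO, DPDPE or U69,593. Duplicate, three independent experiments.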

Mu-type opioid receptor [8] = target: T1, Mu-type opioid receptor; assay: Agonist activity at human MOR expressed in CHO cell membranes assessed as stimulation of [35S]-GTPgammaS binding incubated for 1 hr by liquid scintillation counting assay relative to DAMGO; type: functional; details: filed as agonist, time 60.0 min; summary of the method: as §2
Mu-type opioid receptor [9] = target: T1, Mu-type opioid receptor; assay: Agonist activity at human MOR expressed in human U2OS cells assessed as increase in beta arrestin2 recruitment incubated for 90 mins by pathhunter beta-arrestin assay; type: cell-based
Summary of the method: (§3)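 U2OS cells stably coexpressing hMOR and enzyme acceptor-tagged β-arrestin-2, seeded at 5000 cells/well and kept 24 h at 37 °C. Graded peptide concentrations in PBS added for 90 min at 37 °C, then detection mix for 60 min at room temperature. Chemiluminescence read-out. EC50 and Emax (relative to DAMGO) by nonlinear regression. Duplicate, three independent experiments.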

Mu-type opioid receptor [10] = target: T1, Mu-type opioid receptor; assay: Agonist activity at human MOR expressed in human U2OS cells assessed as increase in beta arrestin2 recruitment incubated for 90 mins by pathhunter beta-arrestin assay relative to DAMGO; type: cell-based; details: filed as partial agonist; summary of the method: as §3
[11] = target: T2, Delta-type opioid receptor; assay: Agonist activity at human DOR stably expressed in CHO cell membranes assessed as stimulation of [35S]-GTPgammaS binding incubated for 1 hr by liquid scintillation counting assay; type: functional; summary of the method: as §2
[12] = target: T2, Delta-type opioid receptor; assay: Agonist activity at human DOR stably expressed in CHO cell membranes assessed as stimulation of [35S]-GTPgammaS binding incubated for 1 hr by liquid scintillation counting assay relative to DPDPE; type: functional; details: filed as agonist, time 60.0 min; summary of the method: as §2
[13] = target: T3, Kappa-type opioid receptor; assay: Agonist activity at human KOR stably expressed in CHO cell membranes assessed as stimulation of [35S]-GTPgammaS binding incubated for 1 hr by liquid scintillation counting assay; type: functional; summary of the method: as §2
[14] = target: T3, Kappa-type opioid receptor; assay: Agonist activity at human KOR stably expressed in CHO cell membranes assessed as stimulation of [35S]-GTPgammaS binding incubated for 1 hr by liquid scintillation counting assay relative to U69593; type: functional; details: time 60.0 min; summary of the method: as §2
[15] = target: T4, Neurotensin receptor type 1; assay: Agonist activity at human NTS1 expressed in HEK293 cells co-expressing Galphaq/RlucII/GFP10-Ggamma1/Gbeta1 assessed as increase in Galphaq activation incubated for 10 mins in presence of coelenterazine 400A by BRET assay; type: cell-based
[16] = target: T4, Neurotensin receptor type 1; assay: Agonist activity at human NTS1 expressed in HEK293 cells co-expressing Galphaq/RlucII/GFP10-Ggamma1/Gbeta1 assessed as increase in Gq activation incubated for 10 mins in presence of coelenterazine 400A by BRET assay relative to NT (8-13); type: cell-based

| SMILES | Ki (Mu-type opioid receptor [1]) [nM] | Ki [2] [nM] | Ki [3] [nM] | Ki [4] [nM] | Ki [5] [nM] | Ratio Ki (Mu-type opioid receptor [6]) | EC50 (Mu-type opioid receptor [7]) [nM] | Emax (Mu-type opioid receptor [8]) [%] | EC50 (Mu-type opioid receptor [9]) [nM] | Emax (Mu-type opioid receptor [10]) [%] | EC50 [11] [nM] | Emax [12] [%] | EC50 [13] [nM] | Emax [14] [%] | EC50 [15] [nM] | Emax [16] [%] |
| --- | --- | --- | --- | --- | --- | --- | --- | --- | --- | --- | --- | --- | --- | --- | --- | --- |
| Cc1cc(O)cc(C)c1C[C@H](N)C(=O)N[C@H](CCCNC(=N)N)C(=O)N[C@H]1Cc2ccccc2CN(CCC(=O)N[C@@H](CCCCN)C(=O)N[C@@H](CCCCN)C(=O)N2CCC[C@H]2C(=O)N[C@@H](Cc2cccc(O)c2)C(=O)N[C@H](C(=O)N[C@@H](CC(C)C)C(=O)O)C(C)(C)C)C1=O (H-[Dmt][dR][X1]KKP[mTyr][Tle]L-OH) | 3.99 | 200 | 70.9 | 59 | 0.5 | 2 | 27.4 | 87 | 1270 | 66 | 452 | 90 | 401 | 30 | 15 | 90 |
| Cc1cc(O)cc(C)c1C[C@H](N)C(=O)N[C@H](CCCNC(=N)N)C(=O)N[C@H]1Cc2ccccc2CN(CCC(=O)N[C@@H](CCCCN)C(=O)N[C@@H](CCCCN)C(=O)N2CCC[C@H]2C(=O)N[C@@H](Cc2ccc(O)cc2)C(=O)N[C@H](C(=O)N[C@@H](CC(C)C)C(=O)O)C(C)(C)C)C1=O (H-[Dmt][dR][X1]KKPY[Tle]L-OH) | 4.89 | 213 | 201 | 2.3 | 0.29 | 2 | 64.6 | 99 | 2460 | 67 | 1320 | 87 | 1650 | 31 | 0.26 | 99 |
| Cc1cc(O)cc(C)c1C[C@H](N)C(=O)N[C@H](CCCNC(=N)N)C(=O)N[C@H]1Cc2ccccc2CN(CCC(=O)N[C@@H](CCCCN)C(=O)N[C@@H](CCCCN)C(=O)N2CCC[C@H]2C(=O)N2Cc3ccc(O)cc3C[C@H]2C(=O)N[C@H](C(=O)N[C@@H](CC(C)C)C(=O)O)C(C)(C)C)C1=O (H-[Dmt][dR][X1]KKP[X2][Tle]L-OH) | 6.24 | 209 | 150 | 6830 | 75 | 2 | 45.6 | 94 | 2160 | 66 | 842 | 91 | 1560 | 20 | – | – |
| Cc1cc(O)cc(C)c1C[C@H](N)C(=O)N[C@H](CCCNC(=N)N)C(=O)N[C@H]1Cc2ccccc2CN(CCC(=O)N[C@@H](CCCNC(=N)N)C(=O)N[C@@H](CCCNC(=N)N)C(=O)N2CCC[C@H]2C(=O)N[C@@H](Cc2ccc(O)cc2)C(=O)N[C@H](C(=O)N[C@@H](CC(C)C)C(=O)O)C(C)(C)C)C1=O (H-[Dmt][dR][X1]RRPY[Tle]L-OH) | 1.32 | 56.4 | 78.6 | 0.43 | 0.09 | 2 | 12.8 | 94 | 1330 | 72 | 301 | 106 | 514 | 34 | 0.24 | 111 |
| Cc1cc(O)cc(C)c1C[C@H](NC(=O)[C@@H]1CCCN1C(=O)[C@H](CCCCN)NC(=O)[C@H](CCCCN)NC(=O)CCN1Cc2ccccc2C[C@H](NC(=O)[C@@H](CCCNC(=N)N)NC(=O)[C@@H](N)Cc2c(C)cc(O)cc2C)C1=O)C(=O)N[C@H](C(=O)N[C@@H](CC(C)C)C(=O)O)C(C)(C)C (H-[Dmt][dR][X1]KKP[Dmt][Tle]L-OH) | 7.15 | 276 | 138 | 13 | 0.16 | 2 | 48.7 | 95 | 1960 | 62 | 898 | 60 | 1570 | 22 | 3.9 | 109 |
| Cc1cc(O)cc(C)c1C[C@H](NC(=O)[C@@H]1CCCN1C(=O)[C@H](CCCCN)NC(=O)C[C@H](CCCCN)NC(=O)CCN1Cc2ccccc2C[C@H](NC(=O)[C@@H](CCCNC(=N)N)NC(=O)[C@@H](N)Cc2c(C)cc(O)cc2C)C1=O)C(=O)N[C@H](C(=O)N[C@@H](CC(C)C)C(=O)O)C(C)(C)C (H-[Dmt][dR][X1][β3hK]KP[Dmt][Tle]L-OH) | 7.12 | 48.6 | 208 | 15 | 0.32 | 2 | 65.4 | 97 | 3040 | 69 | 248 | 97 | 239 | 36 | 1.8 | 112 |
| Cc1cc(O)cc(C)c1C[C@H](NC(=O)[C@@H]1CCCN1C(=O)[C@H](CCCNC(=N)N)NC(=O)[C@H](CCCNC(=N)N)NC(=O)CCN1Cc2ccccc2C[C@H](NC(=O)[C@@H](CCCNC(=N)N)NC(=O)[C@@H](N)Cc2c(C)cc(O)cc2C)C1=O)C(=O)N[C@H](C(=O)N[C@@H](CC(C)C)C(=O)O)C(C)(C)C (H-[Dmt][dR][X1]RRP[Dmt][Tle]L-OH) | 1.11 | 159 | 102 | 0.78 | 0.03 | 2 | 9.12 | 96 | 1140 | 79 | 313 | 91 | 415 | 37 | 1.3 | 101 |
